The full list was thinned out, with hits kept by preference.
Redox H2O2 prof: compounds producing H2O2 with reducing agent – biochemical, NIH compound library profiling, artefact control for MLSCN library redox annotation, primary screen; DTT-dependent redox cycling H2O2, phenol red/HRP absorbance; 100% = 100 µM peroxide control, 0% = buffer; AID 878; activation, % at 10 µM; 200,000 compounds, 0.03% hits;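 active = activation of at least 50% relative to the plate's high and low controls in the primary single-dose screen; inactive = activation below 50%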;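 also: compound incubated with DTT at 0.8 mM final as the reducing agent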
Lmaj promast: reduces viability of Leishmania major promastigotes. 200,000 compounds, 9% hits. resazurin fluorescence viability. inhibition, % at 10 µM; in the data active = inhibition above about 50%;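 also: promastigotes grown with compound for 44 hours at 28 °C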
MPTP inh: blocks calcium-induced mitochondrial swelling; inhibition, % at 10 µM; AID 602449; 360,000 compounds, 1.4% hits; isolated mouse mitochondria, Ca2+ swelling absorbance, 30 min;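 active = inhibition of 50% or more, scaled per plate between neutral and stimulator controls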
T cruzi repl: T. cruzi replication inhibition | T. cruzi beta-gal in NIH3T3, luminescence, 90 h | 300,000 compounds, 1.4% hits | AID 1885 | inhibition, % (no concentration beside the values);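 active = mean inhibition across valid replicates above about 55%, limit read from the data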;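 also: signal also drops with host cell toxicity which is not excluded here; higher percent means less beta-gal luminescence so fewer parasites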
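System: NIH/3T3 fibroblasts plus reporter T. cruzi. Medium: DMEM plus 2% FBS. Probe or stimulus: 5000 reporter trypomastigotes per well. Compound: single 50 nL compound addition per well in DMSO. Incubation: co-culture of at least 90 h after 3 h attachment. Detection: GalScreen β-gal luminescence, detergent lysis, 60 min. Evaluation: parasite load inhibition, %.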
Hep lipid drop: hepatic lipid droplet formation modulation; 240,000 compounds, 0.4% hits; AID 1656; AML12 mouse hepatocytes, oleate lipid droplets, BODIPY imaging; inhibition, % at 6.5 µM;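 active = lipid droplet intensity inhibited by at least 50%, with more than 500 cells counted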
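Assay system: AML12 mouse liver cells | Compound: 6.5 µM single-point dosing | Schedule: Overnight exposure | Technique: Fluorescence imaging, 20x objective, two fields per well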
Of the large screens only hits and unclear results are named; the others gave an inactive call.

CC1CCN(c2nc3c(c(=O)[nH]c(=O)n3C)n2CC(C)CSc2nnnn2-c2ccccc2)CC1 (stereo unspecified)	Lmaj promast 98
c1ccc(CCCNc2ncnc3nc[nH]c23)cc1	none
COc1ccccc1NS(=O)(=O)c1cc(NC(=O)Nc2cccc(C)c2)ccc1N1CCCCC1	T cruzi repl 59.9
O=C(Nc1ccc(Cc2ccncc2)cc1)c1ccc(S(=O)(=O)N2CCOCC2)cc1	Lmaj promast 99 (no result: Hep lipid drop)
O=C(CCN1CCN(c2ccccc2)CC1)N/N=C/c1ccc([N+](=O)[O-])o1	Lmaj promast 98.2, T cruzi repl 95.5
CCOCCCNC(=S)NC1CC2CCC(C1)N2Cc1ccccc1 (stereo unspecified)	Lmaj promast 88
Cc1ccc(C)c(NC(=O)c2cccc(Oc3ccc([N+](=O)[O-])cc3Cl)c2)c1	T cruzi repl 55.2
O=C1C=C(c2ccccc2)C(=O)N1Nc1ccccc1	none
CCN(CC)S(=O)(=O)c1ccc2c(c1)nc(CCC(=O)Nc1ccccc1Cc1ccccc1)n2CC	Lmaj promast 86
OCC1(Cc2ccccc2)CCN(Cc2cccc(F)c2F)CC1	none
O=C(Cc1ccc(-n2c(=O)c3ccccc3n(Cc3ccccc3F)c2=O)cc1)NCC1CCCO1 (stereo unspecified)	Lmaj promast 99.1
Cc1ccc(NC(=O)C2=C(c3ccccc3)S(=O)(=O)CCS2(=O)=O)cc1	T cruzi repl 58
COc1ccc(S(=O)(=O)n2nc(OC(C)=O)cc2N(C(C)=O)C(C)=O)cc1	none
COc1ccccc1OCCCCN1CCC(C)CC1	none (no result: Redox H2O2 prof, Lmaj promast)
CCc1ccc2c(c1)C(c1ccc([N+](=O)[O-])cc1)=NNC(c1ccc(C)cc1)=N2	Lmaj promast 85
COc1cc2sc3cc(NCc4ccc5c(c4)OCO5)ccc3c(=O)c2cc1OC	none (no result: Redox H2O2 prof, Lmaj promast, T cruzi repl, Hep lipid drop)
CCCC(=O)N1CCN(c2ccc(NC(=O)c3ccc([N+](=O)[O-])o3)cc2)CC1	Lmaj promast 100
O=C(CSc1cccc(C(F)(F)F)c1)Nc1cc(S(=O)(=O)N2CCCC2)ccc1Cl	Lmaj promast 55
COc1cc([N+](=O)[O-])ccc1NC(=O)COC(=O)c1n[nH]c2ccccc12	Lmaj promast 60 (no result: Redox H2O2 prof)
CCOc1ccc(C(Nc2cccnc2)c2cc(Cl)c3cccnc3c2O)cc1 (stereo unspecified)	Lmaj promast 89.5
CN(C)S(=O)(=O)c1cccc(NC(=S)NC23CC4CC(CC(C4)C2)C3)c1	none (no result: Redox H2O2 prof, Lmaj promast)
Cc1c(-n2c(SCC(=O)C(C)(C)C)nc3ccccc3c2=O)c(=O)n(-c2ccccc2)n1C	none
COc1ccc(CCNC(=O)COc2ncnc3cc([N+](=O)[O-])ccc23)cc1	none
CN1CCc2cc3c(c4c2[C@H]1[C@H](O)c1ccccc1-4)OCO3	Lmaj promast 96.3 (no result: Hep lipid drop)
CN(c1ccccc1)S(=O)(=O)c1ccc(C(=O)NNC(=O)c2ccccc2)cc1	none (no result: Redox H2O2 prof, Lmaj promast, T cruzi repl, Hep lipid drop)
O=C(Nc1ccccc1F)C(=Cc1sc(N2CCOCC2)nc1-c1ccccc1)C(=O)Nc1ccccc1F	Lmaj promast 53, Hep lipid drop 68
CCc1csc(CCNC(=O)C2CCC(=O)N(Cc3cccc(C(F)(F)F)c3)C2)n1 (stereo unspecified)	none (no result: Redox H2O2 prof, Lmaj promast)
CCCn1c2c(c(=N)c3c1CCC3)CCC2	none (no result: Redox H2O2 prof, Lmaj promast)
CCCCCCCCNC(=S)NCCN1CCCCC1	Lmaj promast 97
COc1ccc(-c2nc3ccccc3nc2-c2ccccc2)cc1OC	none (no result: Redox H2O2 prof, Lmaj promast)
O=C(Nc1cc(Cl)ccc1N1CCOCC1)c1ccc(=O)[nH]c1	none (no result: Redox H2O2 prof, Lmaj promast, T cruzi repl, Hep lipid drop)
O=C(CN1CCCCCCC1)N/N=C/c1ccc([N+](=O)[O-])o1	T cruzi repl 57.8 (no result: Redox H2O2 prof, Lmaj promast)
COc1ccc(NCc2ccc3c(c2)OCO3)cc1Cl	Lmaj promast 84
CNC(=S)N(CCN(C)C)Cc1cc2cc3c(cc2[nH]c1=O)OCO3	none (no result: Redox H2O2 prof, Lmaj promast)
COc1ccc2oc3c(ccc[n+]3C)c(=O)c2c1	none (no result: Redox H2O2 prof, Lmaj promast, T cruzi repl, Hep lipid drop)
O=C(CN1C(=O)NC2(CCCCCC2)C1=O)NCCc1ccc(F)cc1	none (no result: Redox H2O2 prof, Lmaj promast, T cruzi repl, Hep lipid drop)
CCOc1ccc(S(=O)(=O)NCCC(=O)OCC(=O)NC(=O)c2cccn2C)cc1	none (no result: Redox H2O2 prof, Lmaj promast, T cruzi repl, Hep lipid drop)

Bioassay records as filed in PubChem.
